Tests used:
[1] = Stability test of Sec-containing peptides in oxygenated buffer; type: physicochemical; details: for β-syn elimination: dehydroalanine-containing peptide (species D) by MS: 96 h in oxygenated KP buffer pH 8.0, 25 °C, positive ESI-MS, linear ion trap; for Deselenization seen as red selenium precipitate / color change: peptide 1 mM in oxygenated KP buffer pH 8.0, 96 h, visual inspection
Procedure, shortened: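 Test peptides incubated in oxygenated KP buffer, pH 8.0, at 25 °C. Aliquots taken at 24, 48 and 96 h and centrifuged to pellet precipitated selenium. For MS, samples from time zero and 96 h were infused through a guard column at 10 μL/min into 100 μL/min 50/50 water/acetonitrile with 0.1% formic acid, using positive ESI and a linear ion trap scan over m/z 200–1800. Tubes with 1 mM peptide were photographed.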

[2] = cited from earlier work

Molecule	β-syn elimination: dehydroalanine-containing peptide (species D) by MS [1]	Deselenization seen as red selenium precipitate / color change [1]	Water solubility [2]
H-Sec-Gly-Thr-Thr-Val-Arg-Asp-Tyr-Thr-Gln-OH [peptide 12]	β-syn elimination occurred	red precipitate clearly forms	
H-(αMe)Sec-Gly-Thr-Thr-Val-Arg-Asp-Tyr-Thr-Gln-OH [peptide 11]	absent	no color change was observed	
O=c1c2ccccc2[se]n1-c1ccccc1 [ebselen, 2-phenyl-1,2-benzisoselenazol-3(2H)-one]			not water soluble
